# ChEMBL document CHEMBL2424625, “Synthesis and structure-activity relationships of novel indazolyl glucocorticoid receptor partial agonists” (Bioorg Med Chem Lett, 2013)
# Legend:
# Glucocorticoid receptor [1] = target: T1, Glucocorticoid receptor (Homo sapiens, UniProt P04150); assay: Transrepression activity at glucocorticoid receptor in human A549 cells assessed as inhibition of PMA-stimulated AP1 response element by luciferase reporter gene assay; assay type: cell-based
# T1 sequence (P04150 whole entry): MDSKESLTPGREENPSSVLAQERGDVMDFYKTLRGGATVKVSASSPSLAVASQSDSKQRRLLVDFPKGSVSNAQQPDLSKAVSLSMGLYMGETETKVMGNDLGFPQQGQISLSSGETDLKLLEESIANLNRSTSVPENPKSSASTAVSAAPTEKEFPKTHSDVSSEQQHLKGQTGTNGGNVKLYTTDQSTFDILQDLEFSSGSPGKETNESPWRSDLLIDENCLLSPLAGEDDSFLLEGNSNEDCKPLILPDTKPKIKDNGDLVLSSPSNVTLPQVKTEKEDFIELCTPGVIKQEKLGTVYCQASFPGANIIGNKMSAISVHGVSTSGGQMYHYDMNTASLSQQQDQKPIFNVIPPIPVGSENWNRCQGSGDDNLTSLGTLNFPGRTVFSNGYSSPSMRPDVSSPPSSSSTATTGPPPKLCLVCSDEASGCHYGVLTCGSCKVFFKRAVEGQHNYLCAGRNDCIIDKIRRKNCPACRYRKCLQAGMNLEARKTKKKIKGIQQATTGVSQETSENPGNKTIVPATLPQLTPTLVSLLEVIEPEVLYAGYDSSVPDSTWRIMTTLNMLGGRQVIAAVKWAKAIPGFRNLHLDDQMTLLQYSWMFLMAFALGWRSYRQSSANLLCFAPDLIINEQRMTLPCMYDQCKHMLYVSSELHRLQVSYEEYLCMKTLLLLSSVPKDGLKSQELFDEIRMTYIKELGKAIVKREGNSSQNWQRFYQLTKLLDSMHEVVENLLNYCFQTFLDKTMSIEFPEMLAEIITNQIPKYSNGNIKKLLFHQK
# Androgen receptor = target: T2, Androgen receptor (Homo sapiens, UniProt P10275); assay: Binding affinity to androgen receptor (unknown origin) by fluorescence assay
# T2 sequence (P10275 whole entry): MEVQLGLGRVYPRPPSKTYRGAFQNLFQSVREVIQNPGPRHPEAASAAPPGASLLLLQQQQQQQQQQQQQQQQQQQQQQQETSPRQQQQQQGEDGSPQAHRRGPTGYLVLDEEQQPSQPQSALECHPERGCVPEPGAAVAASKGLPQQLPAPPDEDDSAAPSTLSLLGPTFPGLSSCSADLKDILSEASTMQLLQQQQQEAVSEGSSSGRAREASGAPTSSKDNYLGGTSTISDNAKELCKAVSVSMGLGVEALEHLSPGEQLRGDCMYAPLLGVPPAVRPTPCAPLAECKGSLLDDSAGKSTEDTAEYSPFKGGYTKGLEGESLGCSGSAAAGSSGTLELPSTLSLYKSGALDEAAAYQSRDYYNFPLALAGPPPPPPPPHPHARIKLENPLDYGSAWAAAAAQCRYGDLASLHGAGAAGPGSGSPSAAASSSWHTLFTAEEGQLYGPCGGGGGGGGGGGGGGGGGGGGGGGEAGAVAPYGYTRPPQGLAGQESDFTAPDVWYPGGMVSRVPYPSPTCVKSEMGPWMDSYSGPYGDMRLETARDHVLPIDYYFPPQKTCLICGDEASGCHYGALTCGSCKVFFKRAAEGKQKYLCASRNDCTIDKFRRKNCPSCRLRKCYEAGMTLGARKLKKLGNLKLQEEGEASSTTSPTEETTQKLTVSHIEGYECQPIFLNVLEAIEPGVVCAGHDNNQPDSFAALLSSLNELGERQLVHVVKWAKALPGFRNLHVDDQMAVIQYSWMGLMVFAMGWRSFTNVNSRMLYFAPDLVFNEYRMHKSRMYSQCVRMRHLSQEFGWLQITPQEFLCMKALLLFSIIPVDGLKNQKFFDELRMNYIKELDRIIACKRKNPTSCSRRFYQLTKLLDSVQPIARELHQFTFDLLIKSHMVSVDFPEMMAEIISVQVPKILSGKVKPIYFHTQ
# How it was run: (§1)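 Fluorescence polarization competition between test compound and a fluorescently labeled ligand for binding to full-length receptor or its ligand binding domain. IC50 was fit to the signal by four-parameter logistic equation. Ki = IC50/(1 + ligand concentration/Kd) (Cheng–Prusoff).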
# [2] = target: T3, Glucocorticoid receptor (Homo sapiens) (UniProt P04150); assay: Transrepression activity at glucocorticoid receptor in human A549 cells assessed as inhibition of PMA-stimulated AP1 response element by luciferase reporter gene assay relative to dexamethasone; assay type: cell-based
# T3 sequence (whole entry): T1 sequence (P04150 whole entry)
# How it was run: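 Transrepression of AP-1 was run in A549 lung epithelial cells. […] Values are means of two or more experiments in triplicate.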
# Glucocorticoid receptor [3] = target: T1, Glucocorticoid receptor; assay: Binding affinity to glucocorticoid receptor (unknown origin) by fluorescence assay
# Glucocorticoid receptor [4] = target: T1, Glucocorticoid receptor; assay: Transrepression activity at glucocorticoid receptor in human A549 cells assessed as inhibition of IL1beta-stimulated NFkappaB-dependent E-selectin transcription by luciferase reporter gene assay; assay type: cell-based
# Glucocorticoid receptor [5] = target: T1, Glucocorticoid receptor; assay: Transactivation activity at glucocorticoid receptor ligand binding domain (unknown origin) expressed in human Hela cells co-expressing GAL4 DNA binding domain assessed as NP-1-stimulated GRE activation by luciferase reporter gene assay; assay type: cell-based
# Progesterone receptor = target: T4, Progesterone receptor (Homo sapiens, UniProt P06401); assay: Binding affinity to progesterone receptor (unknown origin) by fluorescence assay; how it was run: as §1
# T4 sequence (P06401 whole entry): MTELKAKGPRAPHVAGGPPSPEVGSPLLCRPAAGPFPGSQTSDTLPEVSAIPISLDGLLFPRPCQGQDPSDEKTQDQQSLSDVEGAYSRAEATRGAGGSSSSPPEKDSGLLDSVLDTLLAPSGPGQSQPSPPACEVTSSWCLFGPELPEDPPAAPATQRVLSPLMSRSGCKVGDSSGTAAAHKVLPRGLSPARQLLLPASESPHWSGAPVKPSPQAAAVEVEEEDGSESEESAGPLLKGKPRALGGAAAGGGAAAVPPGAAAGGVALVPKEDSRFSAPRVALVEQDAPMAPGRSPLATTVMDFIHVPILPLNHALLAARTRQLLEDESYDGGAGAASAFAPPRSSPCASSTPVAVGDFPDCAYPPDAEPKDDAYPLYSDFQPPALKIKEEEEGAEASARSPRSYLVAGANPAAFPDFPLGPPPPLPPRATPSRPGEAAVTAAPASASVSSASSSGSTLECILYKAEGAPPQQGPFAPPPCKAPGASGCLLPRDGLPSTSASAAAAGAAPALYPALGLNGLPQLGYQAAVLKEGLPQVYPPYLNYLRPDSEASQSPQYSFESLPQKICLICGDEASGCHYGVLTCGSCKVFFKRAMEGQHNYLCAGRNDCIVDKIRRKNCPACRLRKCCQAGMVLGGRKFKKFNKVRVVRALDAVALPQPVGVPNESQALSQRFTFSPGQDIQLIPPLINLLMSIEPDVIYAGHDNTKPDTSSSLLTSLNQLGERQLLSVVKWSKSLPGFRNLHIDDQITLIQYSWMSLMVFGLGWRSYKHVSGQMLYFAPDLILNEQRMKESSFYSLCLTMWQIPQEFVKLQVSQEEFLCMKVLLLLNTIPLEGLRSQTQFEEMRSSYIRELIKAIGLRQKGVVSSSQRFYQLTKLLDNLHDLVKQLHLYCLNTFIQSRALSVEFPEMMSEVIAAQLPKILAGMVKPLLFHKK
SMILES,EC50 (Glucocorticoid receptor [1]),Ki (Androgen receptor),Efficacy [2],Ki (Glucocorticoid receptor [3]),EC50 (Glucocorticoid receptor [4]),EC50 (Glucocorticoid receptor [5]),Ki (Progesterone receptor)
CC(C)(CNS(=O)(=O)CC(F)(F)F)[C@@H](c1ccccc1)c1ccc2c(cnn2-c2ccc(F)cc2)c1,20.4 nM,> 5000 nM,74%,0.64 nM,7.6 nM,202 nM,406 nM
CC(C)(CNC(=O)CC(F)(F)F)[C@@H](c1ccccc1)c1ccc2c(cnn2-c2ccc(F)cc2)c1,12.4 nM,> 5000 nM,91%,0.81 nM,6.85 nM,129 nM,> 5000 nM
CC(C)(C)NC(=O)NCC(C)(C)[C@@H](c1ccccc1)c1ccc2c(cnn2-c2ccc(F)cc2)c1,57 nM,> 5000 nM,74%,5.14 nM,58 nM,429 nM,> 5000 nM
